# Measured values as given in ChEMBL document CHEMBL1154253, “Synthesis and serotonin transporter activity of sulphur-substituted alpha-alkyl phenethylamines as a new class of anticancer agents” (Eur J Med Chem, 2009).
# Assays:
# [1] = target: Sodium-dependent serotonin transporter (Rattus norvegicus, UniProt P31652); assay: Inhibition of [3H]5-HT reuptake at rat SERT expressed in HEK293 cells after 2 mins by liquid scintillation counting; format: cell-based
# HEK293 = assay: Cytotoxicity against human HEK293 cells after 48 hrs by neutral red assay; format: cell-based; details: HEK293, 48 h, read-out: pEC50 (converted)
# Method in brief: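 Neutral Red uptake: 5 × 10⁴ cells/well grown 24–36 h to sub-confluence, then treated 48 h. Cells incubated 3 ± 1 h with NR dye, washed and solubilised in 50% ethanol–1% acetic acid, and absorbance read at 540 nm (690 nm background). Viability given as % of vehicle-treated cells. pEC50 obtained by sigmoidal regression (Hill slope 1) using 4 concentrations in triplicate on two independent days. SERT-line values compared with parental HEK293 by two-way ANOVA with Bonferroni test. Sodium azide 30 mM and Triton-X 2% as positive controls.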
# SH-SY5Y = assay: Cytotoxicity against human SH-SY5Y cells after 48 hrs by neutral red assay; format: functional, cell-based
# MCF7 [2] = assay: Antiproliferative activity against human MCF7 cells at 50 uM after 24 hrs by alamar blue assay; format: functional
# Method in brief: (§1)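 Alamar Blue viability: 1–5 × 10⁴ cells/well seeded, drug-treated for the stated time, then 10 µl Alamar Blue added and incubated 4–6 h at 37 °C in the dark. Fluorescence read at ex 544/em 590 nm, medium-only background subtracted, untreated cells = 100% viability. Taxol 10 µM as positive control. Mean ± S.E.M. of six points (triplicate on two independent days).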
# [3] = Antiproliferative activity against human MUTU-I cells assessed as cell viability at 50 uM after 24 hrs by alamar blue assay; format: functional; details: read-out: Activity; method in brief: as §1
# DG-75 [4] = assay: Antiproliferative activity against human DG75 cells assessed as cell viability at 50 uM after 72 hrs by alamar blue assay; format: functional; details: DG-75, 72 h, read-out: Activity; method in brief: as §1
# [5] = Antiproliferative activity against human MUTU-I cells at 50 uM after 24 hrs by alamar blue assay; format: functional; method in brief: as §1
# DG-75 [6] = assay: Antiproliferative activity against human DG75 cells at 50 uM after 72 hrs by alamar blue assay; format: functional; method in brief: as §1
# [7] = Antiproliferative activity against […] cells at 50 uM after 24 hrs by alamar blue assay; format: functional, 4T1; method in brief: as §1
# MDA-MB-231 = assay: Antiproliferative activity against human MDA-MB-231 cells at 50 uM after 24 hrs by alamar blue assay; format: functional; method in brief: as §1
# DG-75 [8] = assay: Induction of apoptosis in human DG75 cells after 72 hrs by annexin V-propidium iodide staining-based FACS analysis; format: functional, cell-based; details: DG-75, 72 h
# [9] = Induction of apoptosis in human MUTU-I cells after 24 hrs by annexin V-propidium iodide staining-based FACS analysis; format: functional, cell-based
# HL-60 [10] = assay: Induction of apoptosis in human HL60 cells after 24 hrs by annexin V-propidium iodide staining-based FACS analysis; format: functional, cell-based; details: HL-60, 24 h
# DG-75 [11] = assay: Induction of apoptosis in human DG75 cells at 10 to 50 uM after 72 hrs by annexin V-propidium iodide staining-based FACS analysis; format: functional
# [12] = Induction of apoptosis in human MUTU-I cells at 10 to 50 uM after 24 hrs by annexin V-propidium iodide staining-based FACS analysis; format: functional
# HL-60 [13] = assay: Induction of apoptosis in human HL60 cells at 10 to 50 uM after 24 hrs by annexin V-propidium iodide staining-based FACS analysis; format: functional
# DG-75 [14] = assay: Induction of apoptosis in human DG75 cells at 50 uM after 72 hrs by annexin V-propidium iodide staining-based FACS analysis; format: functional
# PBMC = assay: Cytotoxicity against human PBMC at 10 uM after 24 hrs by alamar blue assay; format: cell-based
# Method in brief: (§2)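 PBMCs from a healthy donor, separated on Ficoll and resuspended in IMDM with FCS and penicillin/streptomycin. Seeded at 1–5 × 10⁴ cells/200 µl and treated 24 h. Alamar Blue added, fluorescence read at ex 544/em 590 nm, background subtracted, untreated cells = 100% viability. Mean + S.E.M.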
# [15] = Cytotoxicity against human PBMC assessed as cell viability at 50 uM after 24 hrs by alamar blue assay; format: cell-based; details: read-out: Activity; method in brief: as §2
# MCF7 [16] = assay: Antiproliferative activity against human MCF7 cells assessed as cell viability at 50 uM after 24 hrs by alamar blue assay; format: functional; details: MCF7, 24 h, read-out: Activity; method in brief: as §1
# Sodium-dependent serotonin transporter, sequence (P31652 whole entry): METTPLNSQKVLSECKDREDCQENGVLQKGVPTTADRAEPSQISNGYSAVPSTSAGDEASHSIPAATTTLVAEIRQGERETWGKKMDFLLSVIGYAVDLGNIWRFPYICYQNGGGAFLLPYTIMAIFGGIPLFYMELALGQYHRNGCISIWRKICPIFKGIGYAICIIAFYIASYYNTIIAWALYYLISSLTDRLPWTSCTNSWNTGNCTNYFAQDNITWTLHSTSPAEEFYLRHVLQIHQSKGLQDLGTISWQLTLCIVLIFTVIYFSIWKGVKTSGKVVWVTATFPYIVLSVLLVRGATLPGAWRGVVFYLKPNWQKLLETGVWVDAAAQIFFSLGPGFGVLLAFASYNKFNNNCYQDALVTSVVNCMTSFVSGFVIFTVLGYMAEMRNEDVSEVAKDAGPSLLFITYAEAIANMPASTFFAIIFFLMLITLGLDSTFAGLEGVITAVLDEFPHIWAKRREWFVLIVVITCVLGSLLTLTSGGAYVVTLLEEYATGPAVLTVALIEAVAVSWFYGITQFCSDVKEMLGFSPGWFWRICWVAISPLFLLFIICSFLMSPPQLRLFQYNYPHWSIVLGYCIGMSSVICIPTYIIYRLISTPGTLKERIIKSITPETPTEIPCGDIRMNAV
structure (smiles),measurement,setting,value
CC(N)Cc1ccc(Sc2ccccc2)cc1 (stereo unspecified),IC50,[1],14.3 µM
same,EC50,HEK293,2.75 µM
same,EC50,SH-SY5Y; read-out: EC50,1 µM
same,EC50,SH-SY5Y; read-out: pEC50 (converted),13.2 µM
same,Activity,MCF7 [2],40%
same,viability at 50 µM,[3],10%
same,viability at 50 µM,DG-75 [4],10%
same,Activity,[5],90%
same,Activity,DG-75 [6],90%
same,Activity,[7],90%
same,Activity,MDA-MB-231,90%
same,EC50,DG-75 [8],23.7 µM
same,EC50,[9],14.2 µM
same,EC50,HL-60 [10],19.6 µM
same,Activity,DG-75 [11],40%
same,Activity,[12],40%
same,Activity,HL-60 [13],40%
same,Activity,DG-75 [14],40%
same,Activity,PBMC,Non-toxic
same,"viability at 24 h, 50 µM",[15],50%
same,viability at 50 µM,MCF7 [16],< 10%
